This is a sample that favours compounds with a hit; in the whole collection about 2.5% have one here.
MEKK2 mut-MEK5: signal of MEK5 binding to mutant human MEKK2 PB1 domain; 0.35% of 290,000 active; bead flow cytometry, Alexa488-MEK5 binding to MEKK2 mutant; percent response, % at 10 µM; AID 1530; in the data active = percent response above about 24%, passing the limit was not always enough
MEKK3 PB1 HTS: modulators (inhibitors or enhancers) of MEK5 binding to human MEKK3 PB1 domain. bead-based flow cytometry, Alexa488-MEK5 binding to MEKK3; actives lie on both sides; 0 = blocked by unlabeled MEK5, 100 = vehicle. 1.4% of 290,000 active. AID 1529. binding response (% of control), % at 10 µM. Q99759;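 active = binding response more than 3 SD above or below the average of its plate-row segment, actives on both sides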;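 note: Alexa488 bead fluorescence after subtracting the streptavidin-only scavenger bead signal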
T cell modulator: T cell immune modulators affecting CD8 T cell-vesicle binding. 0.068% of 330,000 active. AID 2052. 2C CD8+ T cell-vesicle binding, flow cytometry; stronger effect = lower value. response (vesicle binding), % at 7 µM;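 active = response, share of CD8 T cells binding vesicles, and their 90th percentile fluorescence all below set limits, cut at about 80% in these data, passing the limit was not always enough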;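 note: values below 100% mean blocked vesicle binding to the CD8+ T cells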
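Assay system – 2C mouse CD8+ T cells · Also added – QL9-loaded Drosophila micro-vesicles · Timing – Cell–vesicle co-incubation 1.5 h at 37 °C, staining 20 min on ice · Signal – flow cytometry of vesicle-bound cells · Measure – percent CD8+ FL2 mean versus row control · Controls – Peptide-free naked vesicles (low) and QL9 vesicles with 0.7% DMSO vehicle (high)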
Rce1 inh: yeast Ras-converting enzyme inhibition. 0.27% of 290,000 active. calls only. Q03530. yeast membranes, quenched prenylated peptide cleavage fluorescence;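 active = fall in fluorescence gain of 50% or more versus controls, with final raw signal at or below 3038400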;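 note: plate controls were neutral control wells for no effect and wells lacking membranes for full effect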
UCH37 inh: inhibitors of human deubiquitinating enzyme UCH37. purified proteasome/UCH37, Ub-AMC cleavage fluorescence. 0.33% of 330,000 active. AID 588478. inhibition, % (no concentration beside the values). Q9Y5K5;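 active = mean inhibition over replicate wells above about 20%, limit read from the data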;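 note: 0% = compound-free wells with enzyme and 100% = wells lacking proteasome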
Target sequence (Q9Y5K5 whole entry, looked up): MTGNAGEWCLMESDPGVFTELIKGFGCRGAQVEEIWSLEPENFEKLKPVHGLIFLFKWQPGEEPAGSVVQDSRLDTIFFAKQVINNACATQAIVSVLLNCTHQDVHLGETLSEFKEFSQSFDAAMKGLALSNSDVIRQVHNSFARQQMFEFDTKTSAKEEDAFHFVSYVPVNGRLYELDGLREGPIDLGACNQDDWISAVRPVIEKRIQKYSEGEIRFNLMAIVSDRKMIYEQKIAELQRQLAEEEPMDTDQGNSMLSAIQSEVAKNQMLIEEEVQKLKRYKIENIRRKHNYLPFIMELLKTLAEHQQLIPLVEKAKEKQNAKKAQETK
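Schedule: 30 min plus 25 min, room temperature / Material: human UCH37 within purified proteasomes / Technique: AMC fluorescence intensity at 355/460 nm / Buffer or medium: pH 7.4 Tris-HCl (50 mM) with ovalbumin, ATP-MgCl2, DTT / Controls: wells without proteasome as full block, compound-free enzyme plus substrate as uninhibited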
MEKK2 WT-MEK5: raises or lowers MEK5 binding to wildtype human MEKK2 PB1 domain; Q9Y2U5; bead flow cytometry, Alexa488-MEK5 binding to MEKK2 WT; actives lie on both sides; binding response (% of control), % at 10 µM; 1.1% of 290,000 active; AID 1531; in the data active = binding response below about 67% or above about 130%
MEKK2wt confirm: raises or lowers MEK5 binding to wildtype human MEKK2, retest; shares compounds with MEKK3 PB1 HTS; bead flow cytometry, Alexa488-MEK5 binding to MEKK2 WT; actives lie on both sides; binding response (% of control), % at 10 µM; 2.4% of 5,900 active; in the data active = binding response below about 16% or above about 210%; inactive = in between
MEKK2mut-MEK5: signal of MEK5 binding to mutant human MEKK2, retest; AID 1893; percent response, % at 10 µM; shares compounds with MEKK3 PB1 HTS; 2% of 5,900 active; bead flow cytometry, Alexa488-MEK5 binding to MEKK2 mutant; in the data active = percent response mostly above about 71%, no sharp cut-off; inactive = mostly below about 38%;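 note: higher means compound restores mutant binding toward wildtype level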
MEKK3 confirm: confirmation of inhibitors of MEK5 binding to human MEKK3 | 1.8% of 5,900 active | binding response (% of control), % at 10 µM | bead flow cytometry, Alexa488-MEK5 binding to MEKK3; stronger effect = lower value | shares compounds with MEKK3 PB1 HTS;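 active = binding response below 72% of control, or above a set upper limit, though filed actives all read lower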;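 note: 100% = DMSO only wells and 0% = binding blocked by excess unlabeled MEK5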
Active calls of the source: *; i = inactive; ? = inconclusive; nt = no result given; [ ] = remark or other dose.

SMILES	MEKK2 mut-MEK5	MEKK3 PB1 HTS	T cell modulator	Rce1 inh	UCH37 inh	MEKK2 WT-MEK5	MEKK2wt confirm	MEKK2mut-MEK5	MEKK3 confirm
Cn1c2ccccc2c2cc(C=NNC(=O)c3cc(O)cc(O)c3)ccc21	nt	nt	nt	nt	-86	nt	nt	nt	nt
Cc1csc(NN=Cc2c(F)cccc2Cl)n1	nt	nt	nt	nt	6	nt	nt	nt	nt
Cc1cc(=O)c2c(C)ccc(C)c2[nH]1	-25	74*[inhibitor]	111	i	nt	85	103	2	105
O=C(ON=Cc1ccc(N2CCCCC2)c([N+](=O)[O-])c1)c1cccc(C(F)(F)F)c1	nt	nt	nt	nt	0	nt	nt	nt	nt
O=C(O)c1ccccc1C=NNC(=S)NCc1ccccc1	nt	nt	nt	nt	8	nt	nt	nt	nt
Cc1nn(CC(=O)c2ccc(Br)s2)c(C)c1[N+](=O)[O-]	-11	46*[inhibitor]	335	i	2	50	86	-11	89
Cc1ccc(NC(=S)NN=C2CCCCc3ccccc32)cc1	nt	nt	nt	nt	-2	nt	nt	nt	nt
COc1cc(OC)cc(C(=O)N2CCC(C(=O)Nc3ccc4c(c3)OCCO4)CC2)c1	1	146*	228	i	0	105	104	2	104
O=C(NCCCN1CCOCC1)C(=O)NN=Cc1ccc2c(c1)OCO2	nt	nt	nt	nt	11	nt	nt	nt	nt
COc1cc(O)c(C(CC(=O)N2CCCC(C)C2)c2ccc(N(C)C)cc2)c(OC)c1 (stereo not given)	2	127	191	i	0	158*	103	0	101
COc1ccccc1NC(=O)CSc1nnc2ccc(-c3cccnc3)nn12	190*	118	445	i	3	107	104	6	107
CC(C)CNC(=O)c1cccc(NC(=O)COc2cccc([N+](=O)[O-])c2)c1	1	99	368	i	2	101	nt	nt	nt
C#CCOCCOCCOCCNc1nc(N2CCN(C(=O)[C@H]([C@@H](C)CC)n3cc([C@@H](N)CC(C)C)nn3)CC2)nc(N2CCN(C(=O)[C@H]([C@@H](C)CC)n3cc([C@@H](N)CC(C)C)nn3)CC2)n1	87*	116	596	i	-1	223*	180	45	104
O=C(NN=Cc1ccccc1)c1cccc(C(=O)NN=Cc2ccccc2)n1	nt	nt	nt	nt	-3	nt	nt	nt	nt
COc1cccc(C(=O)NC(=S)Nc2ccc(N(C)C)cc2)c1	2	141*	186	i	5	106	116	9	104
COc1ccc2c(c1)c1ncn(CCN3CCNCC3)c(=O)c1n2C	10	113	106	?	i	120	nt	nt	nt
CC1CCCCN1c1nc2nonc2nc1N1CCCCC1C (stereo not given)	6	126*	426	i	4	97	98	-2	99
CCCCc1ccc(S(=O)(=O)Nc2ccc(C)c(NS(C)(=O)=O)c2)cc1	29	137*	495	i	2	113	100	1	101
CCCn1c(C)cc(C(=O)CSc2nc3nc(C)cc(C)n3n2)c1C	1	135*	226	i	7	104	105	4	99

Screening results: PubChem, several laboratories
